Reference: ChEMBL document CHEMBL1140930 (J Med Chem, 2009)

Experiments:
K562 = experiment: Antiproliferative activity against human K562 cells after 48 hrs; format: functional, cell-based; conditions: K562, 48 h
Outline: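 K562 cells (RPMI 1640, 10% FBS, 37 °C, 5% CO2) plated at 2 × 10⁵ cells/mL. Compounds dissolved in DMSO/methanol 1:1, vehicle 0.5%. Cells counted in a Neubauer chamber after 48 h and expressed as % of untreated control. Triplicate wells, three experiments. IC50 from nonlinear regression.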

Tubulin = Tubulin (Sus scrofa, UniProt P02554+P02550); experiment: Inhibition of pig brain tubulin polymerization after 30 mins by turbidimetric assay
Outline: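 Microtubule protein from porcine brain (80–90% tubulin, 10–20% MAPs), purified by two disassembly/reassembly cycles. Assay buffer: 20 mM PIPES pH 6.8, 80 mM NaCl, 0.5 mM MgCl2, 1 mM EGTA, 1 mM DTT. Protein at 1.2 mg/mL with 0.6 mM GTP final, 1% DMSO final, 37 °C.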

[1] = Antiproliferative activity against human KB/HeLa cells by XTT assay; format: functional, cell-based
Outline: (§1)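 XTT metabolic read-out. Cells seeded at 1 × 10³–8 × 10⁴ cells/well for logarithmic growth and exposed to graded concentrations for 48 h. At least two replicates. IC50 from nonlinear regression of dose-response curves. LT12/MDR: rat LT12 with ectopic human MDR-1. L1210/VCR: MDR-1 expressing, MRP-1 negative.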

RKO [2] = experiment: Antiproliferative activity against human RKO cells containing ecdysone-inducible expression vector of p27kipl by XTT assay; format: functional, cell-based
Outline: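 RKO cells carried an ecdysone-inducible p27Kip1 vector and were tested with and without induction. On day 1 they were plated with or without 3 µM ponasterone A, which gives G1 arrest, at 2 × 10⁴ cells/well induced or 6 × 10³ not induced, then held 24 h at 37 °C. Compound was then added for 48 h at 37 °C, followed by a standard XTT assay. IC50 came from nonlinear regression, n ≥ 2.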

[3] = Antiproliferative activity against rat LT12 cells after 48 hrs by XTT assay; format: functional, cell-based; conditions: LT12, 48 h
Outline: (§2)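 XTT metabolic-activity read-out of proliferation. Cells were seeded at 1 × 10³-8 × 10⁴ cells/well for logarithmic growth and exposed to a range of compound concentrations for 48 h. IC50 came from nonlinear regression of dose-response curves, with at least two replicates. The P388/Adr subline was doxorubicin-selected with elevated MDR-1.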

[4] = Antiproliferative activity against rat LT12 cells ectopic expression of human MDR1 after 48 hrs by XTT assay; format: functional, cell-based; conditions: LT12, 48 h; outline: as §1
L1210 = experiment: Antiproliferative activity against vincristine-resistance MRP1 negative mouse L1210 cells expressing human MDR1 after 48 hrs by XTT assay; format: functional, cell-based; conditions: L1210, 48 h; outline: as §1
P388 [5] = experiment: Antiproliferative activity against mouse P388 cells after 48 hrs by XTT assay; format: functional, cell-based; conditions: P388, 48 h; outline: as §2
P388 [6] = experiment: Antiproliferative activity against doxorubicin-resistant mouse P388 cells expressing MDR1 protein after 48 hrs by XTT assay; format: functional, cell-based; conditions: P388, 48 h; outline: as §2
[7] = Cell cycle arrest in human KB/HeLa cells assessed as G2/M phase accumulation after 24 hrs by FACS analysis; format: functional, cell-based
Outline: (§3)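 Subconfluent KB/HeLa cells exposed to a range of compound concentrations for 24 h at 37 °C, then detached and fixed in 70% ethanol. DNA stained with propidium iodide after RNase digestion and measured by flow cytometry. Cell-cycle phase fractions taken from cell cycle analysis software. At least two replicates.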

[8] = Cell cycle arrest in human KB/HeLa cells assessed as S phase accumulation at 1 nM after 24 hrs by FACS analysis; format: functional, cell-based; outline: as §3
[9] = Cell cycle arrest in human KB/HeLa cells assessed as G2/M phase accumulation at 1 nM after 24 hrs by FACS analysis; format: functional, cell-based; outline: as §3
[10] = Cell cycle arrest in human KB/HeLa cells assessed as G1 phase accumulation at 1 nM after 24 hrs by FACS analysis; format: functional, cell-based; outline: as §3
[11] = Cell cycle arrest in human KB/HeLa cells assessed as S phase accumulation at 3.16 nM after 24 hrs by FACS analysis; format: functional, cell-based; outline: as §3
[12] = Cell cycle arrest in human KB/HeLa cells assessed as G2/M phase accumulation at 3.16 nM after 24 hrs by FACS analysis; format: functional, cell-based; outline: as §3
[13] = Cell cycle arrest in human KB/HeLa cells assessed as G1 phase accumulation at 3.16 nM after 24 hrs by FACS analysis; format: functional, cell-based; outline: as §3
[14] = Cell cycle arrest in human KB/HeLa cells assessed as S phase accumulation at 10 nM after 24 hrs by FACS analysis; format: functional, cell-based; outline: as §3
[15] = Cell cycle arrest in human KB/HeLa cells assessed as G2/M phase accumulation at 10 nM after 24 hrs by FACS analysis; format: functional, cell-based; outline: as §3
[16] = Cell cycle arrest in human KB/HeLa cells assessed as G1 phase accumulation at 10 nM after 24 hrs by FACS analysis; format: functional, cell-based; outline: as §3
[17] = Cell cycle arrest in human KB/HeLa cells assessed as S phase accumulation at 31.6 nM after 24 hrs by FACS analysis; format: functional, cell-based; outline: as §3
[18] = Cell cycle arrest in human KB/HeLa cells assessed as G2/M phase accumulation at 31.6 nM after 24 hrs by FACS analysis; format: functional, cell-based; outline: as §3
[19] = Cell cycle arrest in human KB/HeLa cells assessed as G1 phase accumulation at 31.6 nM after 24 hrs by FACS analysis; format: functional, cell-based; outline: as §3
[20] = Cell cycle arrest in human KB/HeLa cells assessed as S phase accumulation at 100 nM after 24 hrs by FACS analysis; format: functional, cell-based; outline: as §3
[21] = Cell cycle arrest in human KB/HeLa cells assessed as G2/M phase accumulation at 100 nM after 24 hrs by FACS analysis; format: functional, cell-based; outline: as §3
[22] = Cell cycle arrest in human KB/HeLa cells assessed as G1 phase accumulation at 100 nM after 24 hrs by FACS analysis; format: functional, cell-based; outline: as §3
[23] = Cell cycle arrest in human KB/HeLa cells assessed as S phase accumulation at 316 nM after 24 hrs by FACS analysis; format: functional, cell-based; outline: as §3
[24] = Cell cycle arrest in human KB/HeLa cells assessed as G2/M phase accumulation at 316 nM after 24 hrs by FACS analysis; format: functional, cell-based; outline: as §3
[25] = Cell cycle arrest in human KB/HeLa cells assessed as G1 phase accumulation at 316 nM after 24 hrs by FACS analysis; format: functional, cell-based; outline: as §3
SK-OV-3 = experiment: Antiproliferative activity against human SKOV3 cells by XTT assay; format: functional, cell-based; outline: as §2
SF-268 = experiment: Antiproliferative activity against human SF268 cells by XTT assay; format: functional, cell-based; outline: as §1
NCI-H460 = experiment: Antiproliferative activity against human NCI-H460 cells by XTT assay; format: functional, cell-based; outline: as §1
RKO [26] = experiment: Antiproliferative activity against human RKO cells by XTT assay; format: functional, cell-based
Outline: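 RKO colon cells with ecdysone-inducible p27Kip1. Day 1: plated with or without 3 µM ponasterone A for 24 h, giving G1 arrest when induced (2 × 10⁴ cells/well induced; 6 × 10³ not induced). Day 2: compound added (DMSO control) for 48 h at 37 °C, then standard XTT. At least duplicate. IC50 by nonlinear regression.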

[27] = Cell cycle arrest in human KB/HeLa cells assessed as S phase accumulation at 0.3 nM after 24 hrs by FACS analysis; format: functional, cell-based; outline: as §3
[28] = Cell cycle arrest in human KB/HeLa cells assessed as G2/M phase accumulation at 0.3 nM after 24 hrs by FACS analysis; format: functional, cell-based; outline: as §3
[29] = Cell cycle arrest in human KB/HeLa cells assessed as G1 phase accumulation at 0.3 nM after 24 hrs by FACS analysis; format: functional, cell-based; outline: as §3

For `COc1cc(C(=O)C=C2c3ccccc3C(=O)c3ccccc32)cc(OC)c1OC`, which IC50 (K562) is on record?
The IC50 was 700 nM.

What about the IC50 (Tubulin) of the same molecule?
Its IC50 is 3700 nM.

Which IC50 (K562) does the source give for `COc1cccc(OC)c1OC(=O)C=C1c2ccccc2C(=O)c2ccccc21` here?
Its IC50 is 1640 nM.

And the IC50 (Tubulin)?
The IC50 was 10000 nM.

With `COc1ccc(C(=O)C=C2c3ccccc3C(=O)c3ccccc32)c(O)c1OC` as the molecule, how does the IC50 (K562) read?
Its IC50 is over 30000 nM.

What about the IC50 (Tubulin) of the same molecule?
Its IC50 is over 10000 nM.

Which IC50 [1] does the source give for `COC(=O)Nc1nc2cc(C(=O)c3cccs3)ccc2[nH]1` [NOCODAZOLE] here?
The IC50 was 140 nM.

What about the IC50 (RKO [2]) of the same molecule?
The IC50 was over 10000 nM.

What about the IC50 [3] of the same molecule?
Its IC50 is 6 nM.

And the IC50 [4]?
The IC50 was 400 nM.

What about the IC50 (L1210) of the same molecule?
Its IC50 is over 5000 nM.

And the IC50 (P388 [5])?
Its IC50 is 40 nM.

What about the IC50 (P388 [6]) of the same molecule?
The IC50 was over 5000 nM.

And the EC50 [7]?
The EC50 was 91 nM.

And the Activity [8]?
The Activity was 23.6%.

What about the Activity [9] of the same molecule?
Its Activity is 11.1%.

What about the Activity [10] of the same molecule?
Its Activity is 65.2%.

And the Activity [11]?
The Activity was 24.8%.

And the Activity [12]?
The Activity was 10.6%.

And the Activity [13]?
Its Activity is 64.6%.

And the Activity [14]?
The Activity was 25.7%.

And the Activity [15]?
Its Activity is 10%.

What about the Activity [16] of the same molecule?
The Activity was 64.2%.

And the Activity [17]?
Its Activity is 25.7%.

And the Activity [18]?
The Activity was 9.9%.

What about the Activity [19] of the same molecule?
The Activity was 64.4%.

And the Activity [20]?
The Activity was 26.1%.

What about the Activity [21] of the same molecule?
Its Activity is 51.4%.

What about the Activity [22] of the same molecule?
Its Activity is 22.3%.

And the Activity [23]?
Its Activity is 6%.

What about the Activity [24] of the same molecule?
Its Activity is 93.2%.

And the Activity [25]?
Its Activity is 0.9%.

Which IC50 (K562) does the source give for `COc1ccc(C(=O)COc2c3ccccc3cc3ccccc23)cc1` here?
Its IC50 is 10000 nM.

Which results are given for `COc1ccc(C(=O)C=C2c3ccccc3C(=O)c3ccccc32)c(OC)c1OC`?
IC50 (K562): 11000 nM; IC50 (Tubulin): > 10000 nM

What does the source list for `COc1cccc(C(=O)C=C2c3ccccc3C(=O)c3ccccc32)c1`?
IC50 (K562): 2600 nM; IC50 (Tubulin): 3300 nM

For `O=C1c2ccccc2C(C(O)C(=O)c2ccccc2)c2ccccc21` (configuration not stated), which IC50 (K562) is on record?
The IC50 was 27000 nM.

And the IC50 (Tubulin)?
The IC50 was over 10000 nM.

For `Cc1ccc(C(=O)C=C2c3ccccc3C(=O)c3ccccc32)cc1`, which IC50 (K562) is on record?
Its IC50 is 640 nM.

What about the IC50 (Tubulin) of the same molecule?
Its IC50 is 1100 nM.

What does the source list for `COc1cc2c(c(OC)c1OC)-c1ccc(OC)c(=O)cc1[C@@H](NC(C)=O)CC2` [COLCHICINE]?
IC50 [1]: 10 nM; IC50 (SK-OV-3): 10 nM; IC50 (SF-268): 10 nM; IC50 (NCI-H460): 10 nM; IC50 (RKO [26]): 10 nM; IC50 (RKO [2]): > 3000 nM; EC50 [7]: 14 nM; Activity [27]: 26.6%; Activity [28]: 10.1%; Activity [29]: 63.3%; Activity [8]: 25.4%; Activity [9]: 10%; Activity [10]: 64.7%; Activity [11]: 25.1%; Activity [13]: 64.3%; Activity [14]: 35.7%; Activity [15]: 32.1%; Activity [16]: 32.2%; Activity [17]: 11.9%; Activity [18]: 87.6%; Activity [19]: 0.5%; Activity [20]: 5.1%; Activity [21]: 94.7%; Activity [22]: 0.3%; Activity [23]: 5.2%; Activity [24]: 94.5%; Activity [25]: 0.3%

With `COc1csc(C(=O)C=C2c3ccccc3C(=O)c3ccccc32)c1` as the molecule, how does the IC50 (K562) read?
Its IC50 is 690 nM.

And the IC50 (Tubulin)?
Its IC50 is 2300 nM.

Which IC50 (K562) does the source give for `O=C(C=C1c2ccccc2C(=O)c2ccccc21)c1ccc(O)cc1` here?
The IC50 was 3430 nM.

What about the IC50 (Tubulin) of the same molecule?
The IC50 was 900 nM.
